From PubChem BioAssay come the findings set out here.

Each structure is given as a SMILES string. For some assays here: Results with a measured potency or affinity are listed apart. Activity calls are given as the source filed them.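 The calls were made as follows, unless noted: active = membrane potential signal rise above negative control mean plus 3 SD in both duplicates, also active in the earlier TRPC4 screen; inactive = the rest.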

Short transient receptor potential channel 6 (Mus musculus), sequence (Q61143 whole entry, looked up): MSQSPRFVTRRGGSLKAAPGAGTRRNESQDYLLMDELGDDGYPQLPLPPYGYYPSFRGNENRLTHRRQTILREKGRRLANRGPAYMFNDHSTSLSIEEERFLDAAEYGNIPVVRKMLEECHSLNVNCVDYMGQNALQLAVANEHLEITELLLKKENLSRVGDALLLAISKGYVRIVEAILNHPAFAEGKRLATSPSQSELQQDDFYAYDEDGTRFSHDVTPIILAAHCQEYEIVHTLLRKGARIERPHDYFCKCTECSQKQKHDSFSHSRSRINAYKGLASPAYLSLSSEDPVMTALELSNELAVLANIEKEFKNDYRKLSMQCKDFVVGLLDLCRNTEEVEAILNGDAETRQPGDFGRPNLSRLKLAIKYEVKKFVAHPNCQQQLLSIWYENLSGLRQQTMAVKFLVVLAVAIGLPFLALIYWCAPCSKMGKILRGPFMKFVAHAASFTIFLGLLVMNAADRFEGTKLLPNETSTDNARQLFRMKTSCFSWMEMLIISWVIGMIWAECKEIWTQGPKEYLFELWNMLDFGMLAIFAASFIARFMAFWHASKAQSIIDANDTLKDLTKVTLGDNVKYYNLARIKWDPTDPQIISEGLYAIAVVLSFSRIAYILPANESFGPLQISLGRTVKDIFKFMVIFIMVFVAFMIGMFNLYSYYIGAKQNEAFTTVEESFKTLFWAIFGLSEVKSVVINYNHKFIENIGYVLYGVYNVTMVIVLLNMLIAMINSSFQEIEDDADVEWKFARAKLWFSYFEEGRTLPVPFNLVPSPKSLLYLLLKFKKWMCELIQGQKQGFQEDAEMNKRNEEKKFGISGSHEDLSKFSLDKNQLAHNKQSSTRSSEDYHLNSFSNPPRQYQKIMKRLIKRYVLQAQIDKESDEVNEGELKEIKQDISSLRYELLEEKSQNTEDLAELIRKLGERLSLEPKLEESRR

For one assay, the target named is Short transient receptor potential channel 4 (Mus musculus) (UniProt Q9QUQ5). In words: mouse TRPC4 channel inhibitors, dose response, cell-based, HEK293 TRPC4/mu-opioid, Fluo-4 calcium (AID 434942;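 active = primary screen inhibitor hit that blocks the TRPC4 channel at some tested dose, yielding a dose curve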). To be noted: HEK293 TRPC4/mu-opioid cells, DAMGO-evoked Fluo-4 calcium ratio; series mostly up to 20 µM; ratio response (lower = inhibition): at the top concentration.
Short transient receptor potential channel 4 (Mus musculus), sequence (Q9QUQ5 whole entry, looked up): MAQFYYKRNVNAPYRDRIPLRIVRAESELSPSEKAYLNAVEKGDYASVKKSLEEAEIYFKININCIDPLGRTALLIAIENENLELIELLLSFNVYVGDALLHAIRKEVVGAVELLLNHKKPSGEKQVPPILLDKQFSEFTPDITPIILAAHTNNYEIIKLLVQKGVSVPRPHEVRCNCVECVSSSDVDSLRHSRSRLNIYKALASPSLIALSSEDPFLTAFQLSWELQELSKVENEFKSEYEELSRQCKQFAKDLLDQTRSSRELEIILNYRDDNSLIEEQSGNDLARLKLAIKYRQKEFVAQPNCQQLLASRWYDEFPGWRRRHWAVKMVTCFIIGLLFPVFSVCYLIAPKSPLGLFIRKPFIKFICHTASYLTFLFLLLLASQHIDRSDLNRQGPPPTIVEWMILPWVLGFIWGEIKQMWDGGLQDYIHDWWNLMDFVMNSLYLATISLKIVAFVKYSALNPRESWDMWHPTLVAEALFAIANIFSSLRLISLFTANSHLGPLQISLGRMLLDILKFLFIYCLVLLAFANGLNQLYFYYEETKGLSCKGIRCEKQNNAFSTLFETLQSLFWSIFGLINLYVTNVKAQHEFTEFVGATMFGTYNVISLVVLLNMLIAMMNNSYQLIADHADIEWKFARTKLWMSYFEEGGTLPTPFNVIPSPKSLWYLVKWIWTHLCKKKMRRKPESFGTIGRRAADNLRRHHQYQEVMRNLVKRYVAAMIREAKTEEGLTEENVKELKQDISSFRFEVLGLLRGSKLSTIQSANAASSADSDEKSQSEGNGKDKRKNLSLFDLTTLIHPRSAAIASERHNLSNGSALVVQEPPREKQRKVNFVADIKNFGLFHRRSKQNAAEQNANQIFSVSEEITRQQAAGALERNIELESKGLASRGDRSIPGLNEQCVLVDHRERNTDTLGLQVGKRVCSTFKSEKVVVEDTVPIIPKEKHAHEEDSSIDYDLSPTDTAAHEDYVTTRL
`Cc1cc(OC(C)C(=O)NCc2ccncc2)c2c3c(c(=O)oc2c1)CCCC3` (centres undefined): the “ratio response (lower = inhibition)” value was 26.2 (inactive).

`CCNCCNc1ccc([N+](=O)[O-])c2cccnc12`: the “ratio response (lower = inhibition)” value was 107 (inactive).

Regarding `CN(C)CCn1cnc2ccccc21`, the “ratio response (lower = inhibition)” value is 112 (inactive).

For `COC(=O)C(O)(c1ccc(NC(=S)NC(=O)c2ccc(Cl)cc2Cl)c(C)c1)C(F)(F)F` (centres undefined), the “ratio response (lower = inhibition)” value was 55.3 (inactive).

Turning to `COc1ccc(C(=O)C2CN(C)CC2c2ccc(Cl)cc2)cc1` (centres undefined), the “ratio response (lower = inhibition)” value is 17.6 (inactive).

Regarding `CC(Cc1ccccc1)NCC(=O)Nc1cc(N(C)C)nc2ccccc12` (centres undefined), the “ratio response (lower = inhibition)” value is 27 (inactive).

`Nc1c([N+](=O)[O-])cc(F)c(N2CCNCC2)c1Br`: the “ratio response (lower = inhibition)” value was 73.4 (inactive).

As to `Oc1c(Br)cc(Br)cc1CN1CCN(Cc2ccccc2)CC1`, the “ratio response (lower = inhibition)” value was 51.5 (inactive).

With `CCNc1cc(N2CCNCC2)ccc1[N+](=O)[O-]`, the “ratio response (lower = inhibition)” value was 92.8 (inactive).

As to `CCn1ccnc1CN1CCCC(C(=O)c2cccc(C(F)(F)F)c2)C1` (centres undefined), the “ratio response (lower = inhibition)” value is 5.86 (inactive).

For the molecule `CCc1ccc(OCCCN=C(C)c2c(O)n(C)c(=O)n(C)c2=O)cc1`, the “ratio response (lower = inhibition)” value is 89 (inactive).

Regarding `Cc1cccc(N=Cc2c(O)n(-c3ccccc3C)c(=O)[nH]c2=O)c1`, the “ratio response (lower = inhibition)” value was 114 (inactive).

A further assay addresses Short transient receptor potential channel 6 (Mus musculus) (UniProt Q61143). In words: inhibition of mouse TRPC6 channel, confirmation, selectivity assay for TRPC4 inhibitor project, cell-based, HEK293, membrane potential dye, duplicate (AID 434948;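 active = active in primary screen and both duplicates, each dropping signal beyond three positive-control SD with fluorescence still positive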). To be noted: HEK293 TRPC6, membrane potential dye fluorescence, at 10 µM; inhibition: active compounds read high, stimulated with maximal-effect acetylcholine unless noted; outcome: stimulated with maximal-effect acetylcholine unless noted. In a few lines:
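Reagent: acetylcholine at maximal (ECmax) concentration, added after compound; system: HEK293 cells expressing mouse TRPC6 channel; read-out basis: control-normalized integrated fluorescence ratio; replicates: duplicate testing; times: 45 min RT dye load, 110 s compound, 110 s agonist read; signal: membrane potential dye fluorescence, kinetic read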
In the case of `Clc1ccc(OCC#CCN2CCCC2)cc1`, the call was inactive.

On to `CN(CCOc1ccc(C=C2C(=O)NC(=O)NC2=O)cc1)c1ccccn1`, for which the outcome was “inactive [setting not given]”.

Consider `CCN1CC2C3CCC(C)(O3)C2C1` (centres undefined), for which the call was inactive.

For the molecule `CC(C)CNc1c2c(nc3ccccc13)CCC2`, the outcome was inactive.

Take `COC(=O)C1=C(c2cc3ccccc3s2)C[C@@H]2CC[C@H]1N2C(=O)NCCO`: the call was inactive.

As for `Cc1ccc(-c2cc(-c3ccccc3)cc(-c3ccccc3)[n+]2-c2ccccc2)cc1`, the molecule was called inactive.

`Nc1ccccc1-[n+]1c(-c2ccccc2)cc(-c2ccccc2)cc1-c1ccccc1`: the outcome was inactive.

For `Clc1ccc2c(c1)C(c1ccccc1Cl)=NCc1nnc(N3CCN(CCOc4ccccc4)CC3)n1-2`, the molecule was called inactive.

In the case of `Cc1ccccc1CN1CCNCC1`, the outcome is “inactive [setting not given]”.

Turning to `CN1CCN(Cc2cc(=O)n3ccsc3n2)CC1`, the call was inactive.

On to `CCC1=Nc2cc(C(=O)N3CCC4(CC3)OCCO4)ccc2Sc2ccc(Br)cc21`, for which the outcome is “inactive [setting not given]”.

Regarding `CCCCN1C(=O)NC(=O)C2(Cc3c(nc4c(C)cccn4c3=O)N3CCc4ccccc4C32)C1=O` (centres undefined), the outcome was “inactive [setting not given]”.

For the molecule `C=CCOC(=O)C1=C(C)OC(N)=C(C#N)[C@@]12C(=O)N(CC(N)=O)c1ccccc12`, the outcome was inactive.

For the molecule `FC(F)(F)c1ccc(CN2CCNCC2)cc1`, the outcome is “inactive [setting not given]”.

Consider `Clc1ccc(N2CCNCC2)nn1`, for which the molecule was called inactive.

Turning to `O=[N+]([O-])c1ccc(N2CCNCC2)cc1N1CCCCCC1`, the result was inactive.

With `C#CCN1C(=O)C2(C(C#N)=C(N)OC(C)=C2C(=O)OCc2ccccc2)c2ccccc21` (centres undefined), the outcome was inactive.

For the molecule `Cc1ccc(-c2nc(N(C)C3CCN(C)CC3)c3ccccc3n2)cc1`, the outcome was inactive.

With `c1ccc2nc(OCCN3CC3)ccc2c1`, the result was inactive.

With `Cc1cc(OC(C)C(=O)NCc2ccncc2)c2c3c(c(=O)oc2c1)CCCC3` (centres undefined), the outcome was inactive.

For `CCNCCNc1ccc([N+](=O)[O-])c2cccnc12`, the result was inactive.

For the molecule `CN(C)CCn1cnc2ccccc21`, the molecule was classed as inactive.

Turning to `COC(=O)C(O)(c1ccc(NC(=S)NC(=O)c2ccc(Cl)cc2Cl)c(C)c1)C(F)(F)F` (centres undefined), the call was inactive.

As to `COc1ccc(C(=O)C2CN(C)CC2c2ccc(Cl)cc2)cc1` (centres undefined), the call was inactive.

Consider `CC(Cc1ccccc1)NCC(=O)Nc1cc(N(C)C)nc2ccccc12` (centres undefined), for which the result was inactive.

Regarding `Nc1c([N+](=O)[O-])cc(F)c(N2CCNCC2)c1Br`, the call was inactive.

`Oc1c(Br)cc(Br)cc1CN1CCN(Cc2ccccc2)CC1`: the outcome was “inactive [setting not given]”.

With `CCNc1cc(N2CCNCC2)ccc1[N+](=O)[O-]`, the molecule was classed as inactive.

Consider `CCn1ccnc1CN1CCCC(C(=O)c2cccc(C(F)(F)F)c2)C1` (centres undefined), for which the molecule was called inactive.

For `CCc1ccc(OCCCN=C(C)c2c(O)n(C)c(=O)n(C)c2=O)cc1`, the outcome is “inactive [setting not given]”.

Regarding `Cc1cccc(N=Cc2c(O)n(-c3ccccc3C)c(=O)[nH]c2=O)c1`, the outcome is “inactive [setting not given]”.

The target is the same in the next assay. Kind of assay: activation of mouse TRPC6 channel, confirmation, selectivity assay for TRPC4 activator project, cell-based, HEK293, membrane potential dye, duplicate (AID 434950).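 As to activation: 0% = buffer only wells and 100% = acetylcholine maximal-effect wells.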 Conditions: HEK293 TRPC6, membrane potential fluorescence, at 10 µM; active compounds read high.
Take `Clc1ccc(OCC#CCN2CCCC2)cc1`: the call was inactive.

On to `CN(CCOc1ccc(C=C2C(=O)NC(=O)NC2=O)cc1)c1ccccn1`, for which the molecule was classed as inactive.

Consider `CCN1CC2C3CCC(C)(O3)C2C1` (centres undefined), for which the molecule was called inactive.

For the molecule `CC(C)CNc1c2c(nc3ccccc13)CCC2`, the result was inactive.

For the molecule `COC(=O)C1=C(c2cc3ccccc3s2)C[C@@H]2CC[C@H]1N2C(=O)NCCO`, the activation is 27% (active).

Consider `Cc1ccc(-c2cc(-c3ccccc3)cc(-c3ccccc3)[n+]2-c2ccccc2)cc1`, for which the molecule was called inactive.

Regarding `Nc1ccccc1-[n+]1c(-c2ccccc2)cc(-c2ccccc2)cc1-c1ccccc1`, the molecule was classed as inactive.

Turning to `Clc1ccc2c(c1)C(c1ccccc1Cl)=NCc1nnc(N3CCN(CCOc4ccccc4)CC3)n1-2`, the outcome was inactive.

As to `Cc1ccccc1CN1CCNCC1`, the outcome was inactive.

Turning to `CN1CCN(Cc2cc(=O)n3ccsc3n2)CC1`, the result was inactive.

Consider `CCC1=Nc2cc(C(=O)N3CCC4(CC3)OCCO4)ccc2Sc2ccc(Br)cc21`, for which the molecule was called inactive.

As for `CCCCN1C(=O)NC(=O)C2(Cc3c(nc4c(C)cccn4c3=O)N3CCc4ccccc4C32)C1=O` (centres undefined), the molecule was called inactive.

As for `C=CCOC(=O)C1=C(C)OC(N)=C(C#N)[C@@]12C(=O)N(CC(N)=O)c1ccccc12`, the molecule was called inactive.

Take `FC(F)(F)c1ccc(CN2CCNCC2)cc1`: the molecule was classed as inactive.

In the case of `Clc1ccc(N2CCNCC2)nn1`, the outcome was inactive.

`O=[N+]([O-])c1ccc(N2CCNCC2)cc1N1CCCCCC1`: the molecule was called inactive.

Regarding `C#CCN1C(=O)C2(C(C#N)=C(N)OC(C)=C2C(=O)OCc2ccccc2)c2ccccc21` (centres undefined), the molecule was classed as inactive.

Turning to `Cc1ccc(-c2nc(N(C)C3CCN(C)CC3)c3ccccc3n2)cc1`, the result was inactive.

Take `c1ccc2nc(OCCN3CC3)ccc2c1`: the result was inactive.

On to `Cc1cc(OC(C)C(=O)NCc2ccncc2)c2c3c(c(=O)oc2c1)CCCC3` (centres undefined), for which the outcome was inactive.

As to `CCNCCNc1ccc([N+](=O)[O-])c2cccnc12`, the molecule was called inactive.

For the molecule `CN(C)CCn1cnc2ccccc21`, the molecule was classed as inactive.

`COC(=O)C(O)(c1ccc(NC(=S)NC(=O)c2ccc(Cl)cc2Cl)c(C)c1)C(F)(F)F` (centres undefined): the result was inactive.

As for `COc1ccc(C(=O)C2CN(C)CC2c2ccc(Cl)cc2)cc1` (centres undefined), the molecule was classed as inactive.

Regarding `CC(Cc1ccccc1)NCC(=O)Nc1cc(N(C)C)nc2ccccc12` (centres undefined), the call was inactive.

Take `Nc1c([N+](=O)[O-])cc(F)c(N2CCNCC2)c1Br`: the molecule was called inactive.

As for `Oc1c(Br)cc(Br)cc1CN1CCN(Cc2ccccc2)CC1`, the call was inactive.

As to `CCNc1cc(N2CCNCC2)ccc1[N+](=O)[O-]`, the molecule was called inactive.

In the case of `CCn1ccnc1CN1CCCC(C(=O)c2cccc(C(F)(F)F)c2)C1` (centres undefined), the call was inactive.

Consider `CCc1ccc(OCCCN=C(C)c2c(O)n(C)c(=O)n(C)c2=O)cc1`, for which the molecule was called inactive.

As to `Cc1cccc(N=Cc2c(O)n(-c3ccccc3C)c(=O)[nH]c2=O)c1`, the molecule was classed as inactive.
